In brackets after ≈: the same amount, converted by molar mass.
Assays:
Type in all cases: functional
Escherichia coli = assay: Antibacterial activity against Escherichia coli
How it was run: (§1)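 Broth microdilution MIC run in duplicate. Overnight culture grown in appropriate medium was added to compound in 0.5% DMSO in water, giving about 10²–10³ CFU/well. Growth relative to a compound-free well was read as A595 after 20–24 h at 37 °C. MIC was reported as a range: complete inhibition at the upper concentration, viable cells at the lower. Strains: E. faecalis ATCC 29212, E. coli ATCC 25922, S. aureus ATCC 13709.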

Staphylococcus aureus = assay: Antibacterial activity against Staphylococcus aureus; how it was run: as §1
Streptococcus pyogenes = assay: Antibacterial activity against Streptococcus pyogenes
Enterococcus faecalis = assay: Antibacterial activity against Enterococcus faecalis; how it was run: as §1

| MIC (Escherichia coli) [µM] | MIC (Staphylococcus aureus) [µM] | MIC (Streptococcus pyogenes) [µM] | MIC (Enterococcus faecalis) [µM] | SMILES |
| --- | --- | --- | --- | --- |
| 6 (≈ 2.92 µg/mL) | 12 (≈ 5.85 µg/mL) |  |  | CN(CCn1c(N)nc2cc(Cl)c(Cl)cc21)CCn1c(N)nc2cc(Cl)c(Cl)cc21 |
| 6 (≈ 3.09 µg/mL) | 12 (≈ 6.18 µg/mL) | 6 (≈ 3.09 µg/mL) | 6 (≈ 3.09 µg/mL) | CN(CCCn1c(N)nc2cc(Cl)c(Cl)cc21)CCCn1c(N)nc2cc(Cl)c(Cl)cc21 |
| 100 (≈ 48.5 µg/mL) | 50 (≈ 24.3 µg/mL) |  |  | CN(CCCn1cnc2cc(Cl)c(Cl)cc21)CCCn1cnc2cc(Cl)c(Cl)cc21 |
| > 100 | > 100 |  |  | Nc1nc2cc(Cl)c(Cl)cc2n1CCCOCCCn1c(N)nc2cc(Cl)c(Cl)cc21 |
| > 100 | > 100 |  |  | Nc1nc2cc(Cl)c(Cl)cc2n1CCCCCCCn1c(N)nc2cc(Cl)c(Cl)cc21 |

Continued, compound first:

| SMILES | MIC (Escherichia coli) [µM] | MIC (Staphylococcus aureus) [µM] | MIC (Streptococcus pyogenes) [µM] | MIC (Enterococcus faecalis) [µM] |
| --- | --- | --- | --- | --- |
| CN(CCCn1c(N)nc2cc(Br)ccc21)CCCn1c(N)nc2cc(Br)ccc21 | > 100 | > 100 |  |  |
| COc1ccc2nc(N)n(CCCN(C)CCCn3c(N)nc4ccc(OC)cc43)c2c1 | > 100 | > 100 |  |  |
| Cc1ccc2nc(N)n(CCCN(C)CCCn3c(N)nc4ccc(C)cc43)c2c1 | > 100 | > 100 |  |  |
| COC(=O)c1ccc2c(c1)nc(N)n2CCCN(C)CCCn1c(N)nc2cc(C(=O)OC)ccc21 | > 100 | > 100 |  |  |
| CN(CCCn1c(N)nc2cc(C#N)ccc21)CCCn1c(N)nc2cc(C#N)ccc21 | > 100 | > 100 |  |  |
| CN(CCNc1nc2cc(Cl)c(Cl)cc2[nH]1)CCNc1nc2cc(Cl)c(Cl)cc2[nH]1 | 25 (≈ 12.2 µg/mL) | 12 (≈ 5.85 µg/mL) | 6 (≈ 2.92 µg/mL) | 1.5 (≈ 0.731 µg/mL) |
| CN(CCCn1c(N)nc2cc(C(F)(F)F)ccc21)CCCn1c(N)nc2cc(C(F)(F)F)ccc21 | 25 (≈ 12.8 µg/mL) | 50 (≈ 25.7 µg/mL) | 25 (≈ 12.8 µg/mL) | 25 (≈ 12.8 µg/mL) |
| CN(CCCn1c(N)nc2cc(Cl)ccc21)CCCn1c(N)nc2cc(Cl)ccc21 | 50 (≈ 22.3 µg/mL) | 50 (≈ 22.3 µg/mL) | 50 (≈ 22.3 µg/mL) | 50 (≈ 22.3 µg/mL) |
| CN(CCCNc1nc2cc(Cl)c(Cl)cc2[nH]1)CCCNc1nc2cc(Cl)c(Cl)cc2[nH]1 | 12 (≈ 6.18 µg/mL) | 6 (≈ 3.09 µg/mL) | 6 (≈ 3.09 µg/mL) | 6 (≈ 3.09 µg/mL) |
| CN(CCCn1c(N)nc2ccccc21)CCCn1c(N)nc2ccccc21 | 100 (≈ 37.7 µg/mL) | 100 (≈ 37.7 µg/mL) |  |  |
